Results: ChEMBL document CHEMBL2016483, “Discovery of novel and potent heterocyclic carboxylic acid derivatives as protein tyrosine phosphatase 1B inhibitors” (Bioorg Med Chem Lett, 2012)
Active and inactive are the calls of the source.

What was measured:
[1] = molecular target: T1, Tyrosine-protein phosphatase non-receptor type 1 (Homo sapiens, UniProt P18031); assay: Inhibition of human recombinant PTP1B expressed in Escherichia coli using para-nitrophenyl phosphate as substrate preincubated for 30 mins followed by substrate addition measured by […] analysis
T1 sequence (P18031 whole entry): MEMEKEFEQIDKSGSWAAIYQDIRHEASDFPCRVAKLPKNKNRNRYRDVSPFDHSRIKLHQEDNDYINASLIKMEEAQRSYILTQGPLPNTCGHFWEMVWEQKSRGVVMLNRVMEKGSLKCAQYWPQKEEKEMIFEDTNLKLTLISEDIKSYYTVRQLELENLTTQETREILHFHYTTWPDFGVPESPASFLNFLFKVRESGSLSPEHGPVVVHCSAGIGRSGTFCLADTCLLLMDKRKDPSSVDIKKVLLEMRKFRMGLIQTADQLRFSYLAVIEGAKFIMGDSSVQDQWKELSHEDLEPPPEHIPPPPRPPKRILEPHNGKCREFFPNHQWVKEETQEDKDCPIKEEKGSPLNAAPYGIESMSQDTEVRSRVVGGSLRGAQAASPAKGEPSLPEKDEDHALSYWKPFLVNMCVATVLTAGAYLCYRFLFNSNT

[2] = Apparent permeability by PAMPA assay; assay type: ADME
Liver = assay: Metabolic stability of the compound in mouse liver microsomes assessed as metabolic rate at 1 uM after 30 mins by LC-MS-MS analysis; assay type: ADME, Microsome; conditions: 0.5 h
Summary of the method: (§1)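 Mouse and rat liver microsomes, metabolic rate read at 30 min. Stable was defined as metabolic rate <0.1 nmol/min/mg or 80% remaining at 30 min.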

Liver microsomes = assay: Metabolic stability of the compound in rat liver microsomes assessed as metabolic rate at 1 uM after 30 mins by LC-MS-MS analysis; assay type: ADME, Microsome; conditions: 0.5 h; summary of the method: as §1
[3] = molecular target: T2, Tyrosine-protein phosphatase non-receptor type 2 (Homo sapiens) (UniProt P17706); assay: Inhibition of TCPTP using para-nitrophenyl phosphate as substrate at 100 uM preincubated for 30 mins followed by substrate addition measured by […] analysis
T2 sequence (whole entry): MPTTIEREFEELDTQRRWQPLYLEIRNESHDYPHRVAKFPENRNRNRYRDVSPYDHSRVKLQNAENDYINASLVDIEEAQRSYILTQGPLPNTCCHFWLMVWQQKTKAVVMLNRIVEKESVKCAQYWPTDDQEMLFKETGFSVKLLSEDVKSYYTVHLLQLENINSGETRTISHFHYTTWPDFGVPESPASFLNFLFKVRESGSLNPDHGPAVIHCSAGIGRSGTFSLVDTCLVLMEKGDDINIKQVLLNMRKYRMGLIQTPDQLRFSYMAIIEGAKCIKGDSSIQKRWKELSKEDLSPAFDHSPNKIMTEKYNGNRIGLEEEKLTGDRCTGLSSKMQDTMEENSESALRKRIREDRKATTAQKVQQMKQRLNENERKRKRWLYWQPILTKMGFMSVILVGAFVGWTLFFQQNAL
Summary of the method: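 TCPTP counter-screen in the same pNPP assay format, tested at 100 µM. Read as percent inhibition.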

[4] = Cmax in C57BL/6J mouse at 3 mg/kg, iv; assay type: ADME, organism-based; set-up: dose 3 mg/kg, route intravenous; conditions: in vivo
[5] = Cmax in C57BL/6J mouse at 30 mg/kg, po; assay type: ADME, organism-based; set-up: dose 30 mg/kg, route oral; conditions: in vivo
[6] = Tmax in C57BL/6J mouse at 3 mg/kg, iv; assay type: ADME, organism-based; set-up: dose 3 mg/kg, route intravenous; conditions: in vivo
[7] = Tmax in C57BL/6J mouse at 30 mg/kg, po; assay type: ADME, organism-based; set-up: dose 30 mg/kg, route oral; conditions: in vivo
[8] = AUC (0 to t) in C57BL/6J mouse at 3 mg/kg, iv; assay type: ADME, organism-based; set-up: dose 3 mg/kg, route intravenous; conditions: plasma
[9] = AUC (0 to t) in C57BL/6J mouse at 30 mg/kg, po; assay type: ADME, organism-based; set-up: dose 30 mg/kg, route oral; conditions: plasma
[10] = Volume of distribution at steady state in C57BL/6J mouse at 3 mg/kg, iv; assay type: ADME, organism-based; set-up: dose 3 mg/kg, route intravenous; conditions: in vivo, read-out: Vdss
[11] = Clearance in C57BL/6J mouse at 3 mg/kg, iv; assay type: ADME, organism-based; set-up: dose 3 mg/kg, route intravenous; conditions: in vivo
[12] = Elimination half life in C57BL/6J mouse at 3 mg/kg, iv; assay type: ADME, organism-based; set-up: dose 3 mg/kg, route intravenous; conditions: in vivo, read-out: beta t1/2 (converted)
[13] = Oral bioavailability in C57BL/6J mouse at 30 mg/kg; assay type: ADME, organism-based; conditions: in vivo
[14] = molecular target: T3, Tyrosine-protein phosphatase non-receptor type 1 (Homo sapiens) (UniProt P18031); assay: Non-competitive inhibition of human recombinant PTP1B-mediated para-nitrophenyl phosphate hydrolysis preincubated for 30 mins measured by spectrophotometric analysis
T3 sequence (whole entry): T1 sequence (P18031 whole entry)

[15] = Apparent permeability across human Caco2 cells; assay type: ADME, cell-based; conditions: Caco-2

Ki [1] [nM] | Papp [2] [×10⁻⁶ cm/s] | Drug metabolism (Liver) [nmol/min/mg] | Drug metabolism (Liver microsomes) [nmol/min/mg] | also measured | Compound
1500 | 8 | 0.01 | 0.02 |  | O=C(O)c1cc(-c2ccc(CC(C(=O)c3ccc(F)cc3)c3ccc(F)cc3)cc2)no1 (stereo not drawn)
16300 |  |  |  |  | O=C(O)c1cc(-c2ccc(CC(C(=O)c3ccccc3)c3ccccc3)cc2)n[nH]1 (stereo not drawn)
400 | 4 | 0 | 0.01 | inhibition [3]: < 10% | COc1ccc(-c2noc(C(Cc3ccc(-c4cc(C(=O)O)on4)cc3)c3ccc(F)cc3)n2)cc1 (stereo not drawn)
1200 | 85 | 0.05 | 0.02 |  | O=C(O)c1csc(-c2ccc(CC(C(=O)c3ccccc3)c3ccccc3)cc2)n1 (stereo not drawn)
800 | 168 | 0 | 0 | Cmax [4]: 4500 nM; Cmax [5]: 1900 nM; Tmax [6]: 4.98 min; Tmax [7]: 1 h; AUC(0-t) [8]: 2.4 µM·h; AUC(0-t) [9]: 3 µM·h; Vd [10]: 4 L/kg; clearance [11]: 38 mL/min/kg; half-life [12]: 1.9 h; bioavailability [13]: 13%; inhibition [3]: < 10% | O=C(O)c1cc(-c2ccc(CC(C(=O)c3ccc(Cl)cc3)c3ccc(F)c(F)c3)cc2)no1 (stereo not drawn)
1100 | 103 | 0.06 | 0.02 | inhibition [3]: < 10% | O=C(O)c1cc(-c2ccc(CC(C(=O)c3ccccc3)c3ccccc3)cc2)no1 (stereo not drawn)
40000 |  |  |  |  | O=C(O)c1onc(-c2ccc(CC(C(=O)c3ccccc3)c3ccccc3)cc2)c1C(=O)O (stereo not drawn)
4000 | 45 | 0.04 | 0.03 | Cmax [4]: 1500 nM; Cmax [5]: 7200 nM; Tmax [6]: 4.8 min; Tmax [7]: 1 h; AUC(0-t) [8]: 1.8 µM·h; AUC(0-t) [9]: 13 µM·h; Vd [10]: 4.8 L/kg; clearance [11]: 63 mL/min/kg; half-life [12]: 1 h; bioavailability [13]: 70%; inhibition [3]: < 10% | O=C(O)c1cc(-c2ccc(CC(c3ccccc3)c3nc(-c4ccccc4)no3)cc2)no1 (stereo not drawn)
1400 | 16 | 0 | 0.01 |  | O=C(O)c1cc(-c2ccc(CC(C(=O)c3ccc(F)c(F)c3)c3ccc(F)cc3)cc2)no1 (stereo not drawn)
1800 |  |  |  |  | O=C(O)c1csc(-c2ccc(CC(C(=O)c3ccc(F)c(F)c3)c3ccc(F)cc3)cc2)n1 (stereo not drawn)
7800 |  |  |  |  | Cn1nc(-c2ccc(CC(C(=O)c3ccccc3)c3ccccc3)cc2)cc1C(=O)O (stereo not drawn)
500 | 10 | 0 | 0.01 |  | O=C(O)c1csc(-c2ccc(CC(c3ccc(F)cc3)c3nc(-c4cccc(F)c4)no3)cc2)n1 (stereo not drawn)
500 | 6 | 0 | 0.04 |  | COc1ccc(C(Cc2ccc(-c3nc(C(=O)O)cs3)cc2)c2nc(-c3cccc(F)c3)no2)cc1 (stereo not drawn)
300 | 48 | 0 | 0.03 | Cmax [4]: 1870 nM; Cmax [5]: 1340 nM; Tmax [6]: 4.98 min; Tmax [7]: 1 h; AUC(0-t) [8]: 0.98 µM·h; AUC(0-t) [9]: 3.6 µM·h; Vd [10]: 4 L/kg; clearance [11]: 99 mL/min/kg; half-life [12]: 1.08 h; bioavailability [13]: 36%; inhibition [3]: < 10%; inhibition [14]: Active | COc1ccc(C(Cc2ccc(-c3cc(C(=O)O)on3)cc2)c2nc(-c3ccc(Cl)cc3)no2)cc1 (stereo not drawn)
7700 |  |  |  |  | O=C(O)C1CC(=O)N(c2ccc(CC(C(=O)c3ccccc3)c3ccccc3)cc2)C1 (stereo not drawn)
600 |  |  |  | inhibition [3]: < 10% | O=C(O)c1csc(-c2ccc(CC(C(=O)c3ccc(Cl)cc3)c3ccc(F)c(F)c3)cc2)n1 (stereo not drawn)
2900 |  |  |  |  | O=C(O)c1ccc(-c2ccc(CC(C(=O)c3ccccc3)c3ccccc3)cc2)[nH]1 (stereo not drawn)
5100 |  |  |  |  | O=C(O)C1CCN(c2ccc(CC(C(=O)c3ccccc3)c3ccccc3)cc2)C1=O (stereo not drawn)
7800 |  |  |  |  | O=C(O)c1coc(-c2ccc(CC(C(=O)c3ccccc3)c3ccccc3)cc2)n1 (stereo not drawn)
 |  |  |  | Papp [15]: > 1 ×10⁻⁶ cm/s | COC(=O)c1c(O)cccc1OC/C=C/c1ccc(F)c(-c2cc(C(=O)O)no2)c1
2400 |  |  |  |  | O=C(O)c1cc(-c2ccc(CC(C(=O)c3cc(F)cc(F)c3)c3ccc(F)cc3)cc2)no1 (stereo not drawn)
